# From PubChem BioAssay
# This excerpt belongs to a sample that is enriched for hits.
# HSF1 inhib = HSF1 inhibition. NIH3T3-HGL HSE-luciferase, MG132-induced, luminescence 8 h; stronger effect = lower value. activity change, negative = inhibition, % at 7.5 µM (by protocol). 0.77% of 300,000 active. AID 2098;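 active means more than half of replicate wells show activity change below -50%, luminescence cut by over half; inconclusive means some wells, but at most half, below -50%; inactive means no replicate well below -50%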;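 further: luciferase reports HSF-1 transcriptional activity via heat shock element; 0% = median of DMSO wells and -100% = zero luminescence signal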
# HSF1 activator = increases HSF-1 driven luciferase reporter signal. NIH3T3-HGL HSF-1 luciferase reporter, MG132, 8 h; 100% = twice DMSO control signal. activation, % at 9 µM. 1.7% of 300,000 active. AID 504408;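 active means mean replicate activation of at least 50% with a set share of replicates each reaching 50%; inconclusive means only one of those two conditions met; inactive means mean below 50% and too few replicates reaching it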;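 further: 0% = median of the neutral control wells and 100% = twice that signal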
# Lmaj promast = reduces viability of Leishmania major promastigotes; resazurin fluorescence viability; AID 1063; 9% of 200,000 active; inhibition, % at 10 µM; in the data active means inhibition above about 50%;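 further: promastigotes grown with compound for 44 hours at 28 °C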
# Hsp70 act = switches on Hsp70 transcription; HeLa Hsp70 promoter luciferase reporter, luminescence; scaled: vehicle 0, proteasome-inhibitor control 100%; activation, % at 10 µM; 0.04% of 200,000 active;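 active means activation above the mean across all tested compounds plus 3 SD, cutoff set per campaign, cut at about 5.5% in these data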;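 further: 100% = MG132 at 30 µM as the positive control and 0% = DMSO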
# T cruzi inh = T. cruzi replication inhibition; 1.4% of 300,000 active; inhibition, % (test concentration not listed); T. cruzi beta-gal in NIH3T3, luminescence, 90 h;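 active means mean inhibition across valid replicates above about 55%, limit read from the data; inconclusive means mean below that limit but half or more replicates reach it; inactive means mean below it, under half of replicates reach it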;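 further: signal also drops with host cell toxicity which is not excluded here; 0% = plate median of DMSO wells and 100% = zero luminescence signal; higher percent means less beta-gal luminescence so fewer parasites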
#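 System – NIH/3T3 host cells with β-galactosidase reporter T. cruzi · Doses – single 50 nL compound addition per well in DMSO · Reagent – 5000 T. cruzi trypomastigotes/well · Medium – Low-serum DMEM with 2% FBS · Timing – ≥90 h infection period, 3 h prior cell attachment · Evaluation – parasite load inhibition, % · Technique – GalScreen luminescence, 60 min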
# The depositor's hits bear a star; ? = inconclusive; / = no result shown.
SMILES,HSF1 inhib,HSF1 activator,Lmaj promast,Hsp70 act,T cruzi inh
Cc1cc(C)nc(SCCn2c(N(C)Cc3ccccc3)nc3c2c(=O)n(C)c(=O)n3C)n1,-2,3,78*,0,11
c1ccc(COc2cccc(CNCc3cccnc3)c2)cc1,8,7,98*,0,62*
c1cc(C2CCN(Cc3nc(-c4ccc5c(c4)OCO5)no3)CC2)ccn1,3,11,95*,0,27
COCCn1c(Cc2ccccc2)nnc1SCc1ccc([N+](=O)[O-])cc1,4,9,51*,0,4
Cc1ccc(S(=O)(=O)Nc2ccc(-n3c(C)nc4ccccc4c3=O)cc2)cc1,0,-8,/,/,-5
Cc1ccc(-c2nn3c(C)nnc3s2)cc1NC(=O)c1ccc(-c2cccc(Cl)c2)o1,5,11,15,0,22
CC(=O)Nc1ccc(S(=O)(=O)N2CCN=C2SCc2ccccc2C)cc1,7,11,/,/,-2
Cc1ccc(Cn2nc(C)c(NC(=O)CCCn3nc(C)c([N+](=O)[O-])c3C)c2C)cc1,5,-8,52*,0,13
O=C(NCc1ccco1)c1ccc(Cl)c(S(=O)(=O)Nc2ccccc2)c1,-5,-12,9,0,24
O=C(CC1(O)C(=O)Nc2ccc(Br)cc21)c1ccc2c(c1)OCO2 (stereo not given),8,57*,-4,0,-17
CCC(c1nnnn1C1CCCCC1)N1CCN(C2CCCC2)CC1 (stereo not given),2,10,65*,0,6
O=C(Cn1ncc(Cl)c(Cl)c1=O)N1CCOCC1,24,15,14,1,28
CCN(CC(=O)NCc1ccc(Cl)cc1)C(=O)CN1C(=O)NC(C)(c2ccccc2)C1=O (stereo not given),-6,-8,/,/,14
COc1ccc(S(=O)(=O)NCC(c2cccnc2)N2CCN(C)CC2)cc1C (stereo not given),-6,-9,0,0,35
CC1=C(C(=O)OCC(C)C)[C@]23C(=O)c4ccccc4[C@@]2(O1)OC(N)=C3C#N,9,25,14,0,6
N=C1C(c2nc3ccccc3c(=O)[nH]2)=C(O)CN1CCO,-7,5,26,-1,-12
COc1ccc(-c2csc(Nc3ccccc3)n2)cc1,0,21,2,0,2
CCOC(=O)C1=C(CNCCOc2ccc(OC)cc2)NC(=O)NC1c1ccc2c(c1)OCO2 (stereo not given),6,18,16,0,5
Cc1nc2nc(-c3ccc(Cl)cc3)[nH]n2c(=O)c1Cc1ccccc1,11,6,-8,0,3
Nc1ccc(-c2nc3cc([N+](=O)[O-])ccc3o2)cc1,29,58*,/,/,-5
Cc1ccc(Sc2cc(NCCCO)c([N+](=O)[O-])c3nonc23)cc1,0,-3,/,/,56*
COC(=O)CCN(C1CCCCC1)S(=O)(=O)c1ccc(S(=O)(=O)NC2CCCCC2)cc1,3,9,99*,0,28
COc1ccc(Nc2nc(-c3c[nH]c4ccccc34)cs2)cc1,0,30,85*,0,-17
COc1ccc2oc(C(=O)Nc3nc4ccc(S(C)(=O)=O)cc4s3)c(C)c2c1,2,3,/,/,-6
COc1cc2ncc(C(=O)c3ccccc3)c(N3CCN(Cc4ccccc4)CC3)c2cc1OC,-6,6,/,/,42
SMILES,HSF1 inhib,HSF1 activator,Lmaj promast,Hsp70 act,T cruzi inh
CCOC(=O)/C(=C\c1ccc(OC(F)F)cc1)C1=Nn2c(nnc2-c2ccc(Cl)cc2)SC1,-83*,-83,100*,0,39
CCn1c(SCC(=O)Nc2ccc3c(c2)c2ccccc2n3CC)nnc1-c1ccco1,2,8,72*,0,-21
COc1ccc(-c2cc3ccccc3oc2=O)cc1NC(=O)c1ccc(Br)o1,-9,5,-2,1,8
CC(C)N(C(=O)c1sc2cc([N+](=O)[O-])ccc2c1Cl)C(C)C,0,10,97*,0,8
Cc1nn(-c2cc(N3CCCCCC3)ccc2[N+](=O)[O-])c(=O)c2ccccc12,-3,-4,47,0,25
CC(=O)NN(O)C1N(C)C(=O)N(Cc2ccccc2)C1(C)C (stereo not given),6,6,/,/,-12
CC(=O)N/C(=N\c1nc(C)cc(C)n1)Nc1ccccc1Cl,-5,19,/,/,-8
COc1ccc(C(=O)Nc2nc3ccccc3[nH]2)cc1OC,9,34,65*,0,-11
CSc1ccccc1C(=O)C1CCCN(Cc2cnn(-c3ccccc3)c2)C1 (stereo not given),-13,-30,73*,0,74*
Cc1ccccc1NC(=O)c1ccc(CN2CCC(Cc3ccccc3)CC2)cc1,-8,3,53*,0,27
CC1=CC(=NOC(=O)/C=C/c2ccccc2)C=C(C)C1=O,7,2,101*,0,-17
Cc1ccccc1OCC(=O)Nc1cc(S(=O)(=O)N2CCCCC2)ccc1N1CCN(C)CC1,-3,13,46,0,58*
COc1ccc(CN(C)CC(O)COc2ccc(-c3ccccc3)cc2)cc1OC (stereo not given),-3,-7,/,/,58*
COc1ccc(NC(=S)Nc2ccc(C)c(S(=O)(=O)N3CCCCC3)c2)cc1,-41,-54,76*,0,-5
Cc1cc2n(n1)C(c1cn(-c3ccccc3)nc1C)Nc1c(C)cccc1-2 (stereo not given),-2,-2,29,0,1
O=C(Nc1ccccc1Cc1ccccc1)c1ccccc1F,10,19,/,/,-4
c1ccc(CCNc2ncnc3ccccc23)cc1,2,11,42,0,22
COc1cc(NC(=O)c2ccc(C)cc2)c(OC)cc1NC(=O)CN1CCCCC1,11,7,62*,0,18
COCCNC(=O)C(c1ccncc1)N(C(=O)c1sc(C)nc1C)c1cccc(C)c1 (stereo not given),32,75*,-5,0,2
CC1CN(CC(O)COC(c2ccccc2)c2ccccc2)CC(C)O1 (stereo not given),-7,-1,86*,0,8
Nc1c(C(=O)Nc2ccc(Cl)c(Cl)c2)sc2nc(-c3cccnc3)ccc12,5,2,59*,0,9
COc1cc(NC(=O)CN(C)S(=O)(=O)c2ccc3c(c2)CC(C)N3C(C)=O)cc(OC)c1OC (stereo not given),-3,9,/,/,-14
CCS(=O)(=O)c1ccc(O)c(NC(=O)NC2CCCCC2)c1,-11,17,/,/,-8
Cc1ccc(C(=O)CNc2ccc(Cl)cc2)cc1,30,36,6,0,-45
CC(=O)N1CCC(N(CCN2CCOCC2)C(=S)Nc2cc(C)ccc2C)CC1,-26,-42,32,0,-1
O=C(CCN1C(=O)/C(=C/c2ccccc2Cl)SC1=S)NC1C=CS(=O)(=O)C1 (stereo not given),9,14,/,/,-28
CCc1cccc(C)c1NC(=O)c1ccc2c(c1)CCN2S(C)(=O)=O,-9,1,/,/,-28
CN(C)NC(=O)c1cccc(Cl)c1,6,48,/,/,12
O=C(NC1CCCCC1)c1cc([N+](=O)[O-])[nH]n1,-5,4,32,0,-1
